4 compounds from ChEMBL document CHEMBL1128297, “Determination of receptor-ligand kinetic and equilibrium binding constants using surface plasmon resonance: application to the lck SH2 domain and phosphotyrosyl peptides” (J Med Chem, 1995) can be followed below.

The target in assay [1] is Tyrosine-protein kinase Lck (Homo sapiens) (UniProt P06239). Briefly: Equilibrium constant for competitive binding to p56 lck SH2 domain by SPR after 5th run. An outline of the steps:
(§1)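 Injected at 5 μL/min over streptavidin chip bearing biotinylated EPQpYEEIPIA (500 nM loading); 10 mM HCl regeneration. Plateau RU vs peptide fitted by nonlinear regression (eq 15) for KS, KC fixed from direct binding.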

Assay [2] has the same target. Briefly: Equilibrium constant for competitive binding to p56 lck SH2 domain by SPR after 3rd run. The gist of the method:
as §1

For assay [3] the target is unchanged. In words: Equilibrium constant for competitive binding to p56 lck SH2 domain by SPR after 4th run. The gist of the method:
as §1

Assay [4] shares this target. Briefly: Equilibrium constant for competitive binding to p56 lck SH2 domain by SPR after 1st run. An outline of the steps: as §1
For assay [5] the target is unchanged. Briefly: Equilibrium constant for competitive binding to p56 lck SH2 domain by SPR after 2nd run. The gist of the method: as §1

Chain of Tyrosine-protein kinase Lck (Homo sapiens) (P06239 2-509 limits assumed): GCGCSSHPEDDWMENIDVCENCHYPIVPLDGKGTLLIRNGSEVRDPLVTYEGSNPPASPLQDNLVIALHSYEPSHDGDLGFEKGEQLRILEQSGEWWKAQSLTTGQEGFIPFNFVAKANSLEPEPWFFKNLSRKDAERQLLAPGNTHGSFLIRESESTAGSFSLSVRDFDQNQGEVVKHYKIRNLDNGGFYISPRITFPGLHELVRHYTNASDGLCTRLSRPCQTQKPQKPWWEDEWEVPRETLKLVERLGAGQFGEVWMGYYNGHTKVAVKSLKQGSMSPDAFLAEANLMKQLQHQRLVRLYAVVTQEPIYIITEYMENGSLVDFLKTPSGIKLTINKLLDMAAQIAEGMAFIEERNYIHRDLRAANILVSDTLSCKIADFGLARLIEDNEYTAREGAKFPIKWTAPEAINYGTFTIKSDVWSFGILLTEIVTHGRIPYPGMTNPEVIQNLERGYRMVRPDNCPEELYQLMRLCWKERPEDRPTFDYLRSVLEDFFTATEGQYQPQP

Turning to `NC(=O)CC[C@H](NC(=O)CNC(=O)[C@@H](N)CCC(=O)O)C(=O)N[C@@H](Cc1ccc(OP(=O)(O)O)cc1)C(=O)N[C@@H](CCC(=O)O)C(=O)N[C@@H](CCC(=O)O)C(=O)NCC(=O)N1CCC[C@@H]1C(=O)O`, the Ks in assay [1] was 2.16 µM; in assay [2], 908 nM; in assay [3], 938 nM; in assay [4] it was 833 nM; in assay [5], 916 nM.
Regarding `CC[C@H](C)[C@H](NC(=O)[C@H](CCC(=O)O)NC(=O)CNC(=O)[C@H](Cc1ccc(OP(=O)(O)O)cc1)NC(=O)CNC(=O)[C@H](CCC(N)=O)NC(=O)[C@@H](N)CCC(=O)O)C(=O)N1CCC[C@@H]1C(=O)O`, the Ks came to 2.85 µM in assay [1]; 1220 nM in assay [2]; 1250 nM in assay [3]; 1320 nM in assay [4]; 982 nM in assay [5].
Consider `CC[C@H](C)[C@H](NC(=O)CNC(=O)[C@H](CCC(=O)O)NC(=O)[C@H](Cc1ccc(OP(=O)(O)O)cc1)NC(=O)[C@H](CCC(N)=O)NC(=O)CNC(=O)[C@@H](N)CCC(=O)O)C(=O)N1CCC[C@@H]1C(=O)O`, for which the Ks in assay [1] stood at 0.536 µM; in assay [2], 242 nM; in assay [3], 261 nM; in assay [4], 171 nM; in assay [5], 167 nM.
Turning to `CC[C@H](C)[C@H](NC(=O)[C@H](CCC(=O)O)NC(=O)[C@H](CCC(=O)O)NC(=O)[C@H](Cc1ccc(OP(=O)(O)O)cc1)NC(=O)[C@H](CCC(N)=O)NC(=O)CNC(=O)[C@@H](N)CCC(=O)O)C(=O)N1CCC[C@@H]1C(=O)O`, the Ks was 26.9 nM in assay [2], 27.8 nM in assay [3], 14.4 nM in assay [4] and 22.8 nM in assay [5].
